PRMT1 FP inh: PRMT1 (human) inhibition, primary screen; Q99873; recombinant PRMT1, activity-based probe fluorescence polarization; inhibition, % at 2.79 µM; hit rate 1.3% among 370,000; AID 652257;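 active = inhibition above about 21% made by adding two undisclosed values, limit read from the data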
SIAE inh: blocks human sialic acid acetylesterase; Q9HAT2; SIAE FP-Rh probe binding, fluorescence polarization; inhibition, % at 9.66 µM; hit rate 0.69% among 370,000;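 active = inhibition above a cutoff: mean of compounds within the control limits plus 3 SD of those, cut at about 17% in these data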
Target sequence (Q9HAT2 whole entry, looked up): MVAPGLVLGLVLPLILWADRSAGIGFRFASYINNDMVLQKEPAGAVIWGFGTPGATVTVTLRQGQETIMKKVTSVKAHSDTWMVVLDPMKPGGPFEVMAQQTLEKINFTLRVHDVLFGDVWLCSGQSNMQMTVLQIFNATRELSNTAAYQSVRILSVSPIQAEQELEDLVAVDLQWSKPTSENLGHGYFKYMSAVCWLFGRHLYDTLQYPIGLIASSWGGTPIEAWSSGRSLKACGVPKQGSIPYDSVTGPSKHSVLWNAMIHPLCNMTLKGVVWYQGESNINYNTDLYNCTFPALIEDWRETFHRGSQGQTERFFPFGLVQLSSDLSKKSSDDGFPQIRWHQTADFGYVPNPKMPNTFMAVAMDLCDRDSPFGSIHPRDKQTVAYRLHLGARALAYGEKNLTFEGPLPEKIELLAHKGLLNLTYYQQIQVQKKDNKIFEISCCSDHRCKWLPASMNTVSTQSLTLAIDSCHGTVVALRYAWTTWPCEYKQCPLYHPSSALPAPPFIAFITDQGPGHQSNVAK
TCR-CD3 inh: inhibitors of human TCR-CD3 interaction. inhibition, % at 9.4 µM. hit rate 0.37% among 360,000. TAMRA-labeled TCR probe fluorescence, biochemical; in the data active = inhibition above about 19%;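 note: recombinant mutant TCR 2C K166C tagged with TAMRA read by polarization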
HTRA1 inhibitor: blocks human HTRA1 serine peptidase. Q92743. recombinant HTRA1, FP-rhodamine activity-based probe, fluorescence polarization. inhibition, % at 5.96 µM. hit rate 0.5% among 340,000. AID 504803; in the data active = inhibition above about 36%
mABHD4 FP: ABHD4 (mouse) inhibition, primary FP screen; purified mABHD4, FP-Rh probe fluorescence polarization; inhibition, % at 8.92 µM; hit rate 0.54% among 370,000;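 active = inhibition exceeding the mean over every tested compound plus 3 SD, cut at about 30% in these data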
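Assay system: wild-type mouse ABHD4 protein; compound: single nominal dose of 8.92 µM, 0.89% DMSO final; schedule: 45 min + 60 min at 25 °C; measured by: FP readout, ex 525 nm / em 598 nm; evaluation: % inhibition of FP-Rh probe binding versus controls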
SIAE confirm: human SIAE inhibition, confirmation; hit rate 13% among 2,300; shares compounds with SIAE inh; AID 1117263; inhibition, % at 9.66 µM; SIAE FP-Rh activity-based probe, fluorescence polarization;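 active = mean inhibition of the replicates above the hit cutoff set in the primary screen, cut at about 17% in these data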;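 note: inhibitors lower polarization as more probe stays unbound to SIAE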
Each line names hits and unclear results; the compound was inactive in the other large screens (follow-up assays come after a bar, where shown). Compounds with a hit are over-represented: about 2.6% of the library has one in this group of screens.

COC(=O)N/N=C/c1ccc(-c2ccc(Cl)cc2Cl)o1	none
CCS(=O)(=O)Nc1ccc2c(c1)C(=O)N(C)[C@@H]1CC[C@H](CC(=O)NCCCN3CCOCC3)O[C@H]1CO2	SIAE inh 18.1 (no result: TCR-CD3 inh, HTRA1 inhibitor) | SIAE confirm 18.8
O=C1NC(=O)/C(=C/c2cccc(O)c2)N1	SIAE inh 17 | SIAE confirm inactive
O=C(NC(Cc1c[nH]c2ccccc12)C(=O)Nc1ccc(F)c([N+](=O)[O-])c1)c1cccs1 (stereo not given)	SIAE inh 19 | SIAE confirm inactive
COc1ccc(/C=C2/CCCC(CN(C)C)C2=O)cc1 (stereo not given)	none
Cc1ccc(CNC(=O)c2ccc(S(=O)(=O)N3CCCCCC3)cc2)cc1	none
Cc1ccc2[nH]c3c(N4CCc5ccccc5C4)ncnc3c2c1	SIAE inh 23 | SIAE confirm inactive
O=C(COc1ccccc1)N=C1SC2CS(=O)(=O)CC2N1CCc1ccccc1 (stereo not given)	none
Cc1ccc(-c2cnc(SCCNC(=O)c3ccco3)[nH]2)cc1	SIAE inh 17.3 | SIAE confirm inactive
COc1ccc(OC)c(N=C2C(=O)Nc3ccccc32)c1	none
O=C(Cc1c[nH]c2ccccc12)Nc1ccc(Nc2cccnc2)c(-c2ccc(F)c(F)c2)c1	SIAE inh 27.8 (no result: HTRA1 inhibitor) | SIAE confirm inactive
CC1=CCC(C(=O)O)C(C(=O)NC2CCCCC2)C1 (stereo not given)	SIAE inh 22.0 | SIAE confirm inactive
O=C(O)CCc1ccc(-c2ccc(Br)cc2)n1CC(=O)O	none
O=C(CSc1ccc(Cl)cc1)NC1=NN(c2ccccc2)C(=O)C1	SIAE inh 25 | SIAE confirm inactive
COc1ccc(N(C(=O)c2ccco2)C(C(=O)NC2CCCC2)c2ccc(N(C)C)cc2)cc1OC (stereo not given)	SIAE inh 25.9 | SIAE confirm inactive
Cc1cc(N2CCCC2)n2nc(C)nc2n1	SIAE inh 19 | SIAE confirm inactive
S=c1[nH]nc(-c2cc(-c3ccccc3)n[nH]2)n1/N=C/c1c(Cl)cccc1Cl	none
COCCNc1nc(NCCOC)c2sc(-c3ccccc3)cc2n1	none (no result: HTRA1 inhibitor)
Cc1ccccc1NS(=O)(=O)c1ccc(-c2ccc(=O)[nH]n2)o1	none
O=S(=O)(O)c1cc(O)c2cc(Nc3ccccc3)ccc2c1	SIAE inh 18.4, TCR-CD3 inh 19.2, mABHD4 FP 65.5 (no result: PRMT1 FP inh) | SIAE confirm 43.2
O=C(c1cc(Cl)ccc1F)N1CCCC(Nc2ccc3c(c2)OCCO3)C1 (stereo not given)	SIAE inh 17.1 | SIAE confirm inactive
CC1(C)CC(=O)C2=C(C1)N(c1ccc(F)cc1)C(N)=C(C#N)C2c1cccs1 (stereo not given)	SIAE inh 31 | SIAE confirm inactive
CN(C)c1ccc(CNc2ccc3c(c2)ncn3C(C)(C)C)cc1	SIAE inh 18.5 | SIAE confirm inactive
COC(=O)C[C@H]1CC[C@H]2[C@H](COc3ccc(NC(=O)Nc4ccccc4F)cc3C(=O)N2C)O1	none (no result: TCR-CD3 inh, HTRA1 inhibitor)
COC(=O)C1=C(C)N(Cc2ccc(C(F)(F)F)cc2)C(=NCc2ccc(C(F)(F)F)cc2)NC1c1ccccc1 (stereo not given)	none (no result: HTRA1 inhibitor)
O=C(Nc1cccc(S(=O)(=O)N2CCOCC2)c1)c1cn(-c2ccccc2)nc1-c1ccc(F)cc1	SIAE inh 23 | SIAE confirm inactive
O=C(NCCCN1CCCC1=O)c1ccc2c(c1)NC(=O)c1ccccc1S2	none
CCn1c(SCC(=O)Nc2ccccc2-c2ccccc2)nnc1-c1ccc(C)cc1	none (no result: TCR-CD3 inh, HTRA1 inhibitor)
Cc1ccc(-c2cc(C(=O)NN=Cc3cccc(OCc4ccccc4)c3)[nH]n2)cc1C	none (no result: TCR-CD3 inh, HTRA1 inhibitor)
NC(=O)c1ccc(SCC(=O)OCC(=O)NCC2CCCCC2)c([N+](=O)[O-])c1	none
CCn1nc(C)cc1-c1nnc(SCC(=O)Nc2ccccc2)n1CCCOC	none
O=C(Nc1cc2c3c(c1)CC(=O)N3CCC2)C1CC1	SIAE inh 20 | SIAE confirm inactive
O=C(c1cc(F)cc(F)c1)N1CCCC(c2nc(-c3cccs3)no2)C1 (stereo not given)	none (no result: TCR-CD3 inh, HTRA1 inhibitor)
O=S(=O)(c1ccc(N2CCCCCC2)nc1)N1CCCC1	SIAE inh 20 | SIAE confirm inactive
O=C(CCc1ccccc1)N[C@H]1C(=O)CCC[C@]12C(=O)N(Cc1ccccc1)c1ccccc12	none (no result: TCR-CD3 inh, HTRA1 inhibitor)
O=C(Nc1cccc(C(F)(F)F)c1)c1cc[n+]([O-])cc1	none
CCOC(=O)c1cccc(NC(=O)CN(C)S(=O)(=O)c2cc3ccccc3s2)c1	none (no result: TCR-CD3 inh, HTRA1 inhibitor)
COc1cccc(NC(=O)Nc2nc(-c3ccc(OC)c(OC)c3)cs2)c1	SIAE inh 34 | SIAE confirm inactive
O=C(CSc1nnc(-c2ccc(F)cc2)o1)N1CCCC1	SIAE inh 20.7 | SIAE confirm inactive
O=C1/C(=C\c2ccco2)SC(=S)N1c1ccccc1	SIAE inh 25 | SIAE confirm inactive
Cc1cccc(Cn2cc(CN3CC(N(C)CCCOC(=O)c4cc(C)cc(C)c4)CS3(=O)=O)nn2)c1 (stereo not given)	none (no result: TCR-CD3 inh, HTRA1 inhibitor)
CCOC(=O)C1=C(c2ccccc2)NC(=O)NC1c1ccc(O)c(OCC)c1 (stereo not given)	SIAE inh 19 | SIAE confirm inactive
O=C(CSc1nnc2ccccn12)NC(=O)c1ccccc1	SIAE inh 17 | SIAE confirm inactive
Cc1ccc(-n2c(SCC(=O)Nc3ccc4c(c3)OCCO4)nnc2-c2cccnc2)cc1	none (no result: TCR-CD3 inh, HTRA1 inhibitor)
O=C(NCCc1c[nH]c2ccccc12)OCc1cn(-c2cccc(Cl)c2)nn1	none (no result: TCR-CD3 inh, HTRA1 inhibitor)
COC(=O)c1ccc(C)c(NC(=O)C(CCSC)NC(=O)c2cc(OC)c(OC)c(OC)c2)c1 (stereo not given)	SIAE inh 17 | SIAE confirm inactive
CC(C)CCNC(=O)c1cc(-c2ccco2)nc2ccccc12	none
O=C1CCCC(O)=C1N=Nc1c(Cl)cc(Cl)cc1Cl	SIAE inh 20.8 | SIAE confirm inactive
COc1cc(S(=O)(=O)NCCCN2CCOCC2)ccc1-n1cnnn1	SIAE inh 17.3 | SIAE confirm inactive
O=C(Nc1nc(-c2ccccc2)cs1)c1cccc([N+](=O)[O-])c1	SIAE inh 19 | SIAE confirm inactive
COc1ccc(N2C(=O)C(=O)/C(=C(/O)c3ccc(C)cc3)C2c2cccnc2)cc1 (stereo not given)	SIAE inh 21 | SIAE confirm inactive
C[C@@H]1OC(C2CCCCC2)N(C)[C@H]2C[C@H]3c4[nH]c5cccc(-c6ccccc6)c5c4CCN3C[C@@H]12 (stereo not given in full)	none (no result: TCR-CD3 inh, HTRA1 inhibitor)
Cc1[nH]nc2c1C(c1ccc(-c3ccc(Cl)cc3)o1)C(C#N)=C(N)O2 (stereo not given)	SIAE inh 18 | SIAE confirm inactive
Cn1c(=O)n(Cc2ccccc2)c(=O)c2c1nc1n2CCN1Cc1ccco1	SIAE inh 19.3 | SIAE confirm inactive
O=C(C1CC1)N1CCN(c2ccc(O)cc2)CC1	SIAE inh 19 | SIAE confirm inactive

Screens as filed in PubChem BioAssay.
